These results are taken from ChEMBL document CHEMBL4311948, “Exploring the Natural Piericidins as Anti-Renal Cell Carcinoma Agents Targeting Peroxiredoxin 1” (J Med Chem, 2019).

Calls of active or inactive are those of the source. No cut-off for these calls is given here.

For experiment [1], the system named is ACHN. Description: Cytotoxicity against human ACHN cells assessed as reduction in cell viability measured after 72 hrs by CCK8 assay. It is filed as functional, cell-based. Summed up: (§1)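 Cells were grown in 10% FBS medium: MEM for ACHN, RPMI1640 for OS-RC-2 and 786-O, DMEM for HK-2. They were seeded at 400–800 cells/well in 384-well plates and treated with a range of compound concentrations or solvent control, with sorafenib as positive control. After 72 h, CCK-8 absorbance was read at 450 nm in triplicate, and IC50 was taken from dose-response curves.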
(Tetrazolium dyes change colour on reduction, which living cells bring about.)

For another experiment, the system named is OS-RC-2. The experiment can be described thus: Cytotoxicity against human OS-RC2 cells assessed as reduction in cell viability measured after 72 hrs by CCK8 assay. The format is functional, cell-based. Conditions: OS-RC-2, 72 h. A digest of the protocol:
as §1

The test system of the next experiment is 786-0. Description: Cytotoxicity against human 786-O cells assessed as reduction in cell viability measured after 72 hrs by CCK8 assay. The format is functional, cell-based. Conditions: 786-0, 72 h. A digest of the protocol:
as §1

Experiment [2] relates to ACHN. Description: Down regulation of SOD2 mRNA expression in human ACHN cells at 25 to 50 nM measured after 24 hrs by qRT-PCR analysis. The format is functional, cell-based. In general terms: In qPCR the cycle at which signal appears reflects the starting amount.
Experiment [3] concerns ACHN. Description: Down regulation of ETS1 mRNA expression in human ACHN cells at 25 to 50 nM measured after 24 hrs by qRT-PCR analysis. The format is functional, cell-based.
Experiment [4] relates to ACHN. The experiment can be described thus: Down regulation of SLC2A1 mRNA expression in human ACHN cells at 25 to 50 nM measured after 24 hrs by qRT-PCR analysis. The format is functional, cell-based.
In experiment [5] the test system is ACHN. Description: Down regulation of HIF1A mRNA expression in human ACHN cells at 25 to 50 nM measured after 24 hrs by qRT-PCR analysis. It is filed as functional, cell-based.
Experiment [6] has as its system ACHN. Description: Up regulation of PRDX1 mRNA expression in human ACHN cells at 25 to 50 nM measured after 24 hrs by qRT-PCR analysis. It is filed as functional, cell-based.
In experiment [7] the test system is ACHN. Description: Antioxidant activity in human ACHN cells harboring shPRDX1 gene assessed as reduction in reactive oxygen species level at 25 to 50 nM measured after 24 hrs by Cell-rox reagent-based flow cytometry. The format is functional. A digest of the protocol:
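ACHN cells grown 24 h in MEM + 10% FBS, reseeded at 2 × 10^4 cells/well and exposed to 0, 25 or 50 nM for 24 h. Harvested cells loaded with CellROX oxidative stress reagent 5 μM, 30 min at 37 °C in the dark, then read by flow cytometry. shPRDX1 line: stable knockdown selected with puromycin (1 μg/mL) before dosing. Mean ± SD.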
In general terms: In flow cytometry, cells or beads pass a laser one at a time.

For experiment [8], the system named is ACHN. The experiment can be described thus: Antiproliferative activity against human ACHN cells assessed as inhibition of cell proliferation at 50 nM measured after 24 to 72 hrs by holographic microscopy. The format is functional, cell-based. A digest of the protocol:
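2×10^5 ACHN cells plated per well and allowed to adhere 24 h. 50 nM then added. Label-free digital holographic microscopy (Holomonitor M4) automatically tracked cell movement, morphology and thickness over time.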

The test system of experiment [9] is ACHN. Description: Induction of apoptosis in human ACHN cells assessed as early apoptotic cells at 50 nM measured after 48 hrs by Annexin V-FITC/propidium iodide staining based flow cytometry (reference value: 0%). The format is functional.
In experiment [10] the test system is ACHN. Description: Induction of apoptosis in human ACHN cells assessed as late apoptotic cells at 50 nM measured after 48 hrs by Annexin V-FITC/propidium iodide staining based flow cytometry (reference value: 0%). It is filed as functional.
Experiment [11] has as its target T1, Peroxiredoxin-1 (Homo sapiens) (UniProt Q06830).
T1 sequence (whole entry): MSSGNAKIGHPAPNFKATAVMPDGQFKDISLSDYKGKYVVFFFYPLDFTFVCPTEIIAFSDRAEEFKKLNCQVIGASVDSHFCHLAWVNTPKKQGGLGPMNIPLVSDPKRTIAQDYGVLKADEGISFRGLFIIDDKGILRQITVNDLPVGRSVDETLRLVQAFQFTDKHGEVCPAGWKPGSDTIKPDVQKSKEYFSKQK
Description: Induction of PRDX1 nuclear translocation in human ACHN cells at 25 to 50 nM measured after 24 hrs by DAPI staining-based microscopic analysis. The format is cell-based. Summed up:
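ACHN cells exposed 24 h to 25 or 50 nM, fixed in 4% paraformaldehyde 10 min and permeabilised with 0.5% Triton X-100. Blocked with 10% FBS, 4 °C, 12 h. Stained with anti-PRDX1 overnight, FITC secondary 2 h RT, DAPI nuclear counterstain. Confocal imaging scored mean fluorescence intensity (n = 9).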

The next experiment deals with Mus musculus. The experiment can be described thus: Up regulation of PRDX1 mRNA expression in human ACHN cells xenografted Balb/c nu/nu mouse at 0.8 mg/kg, ip administered once daily for 21 days measured post-last dose by qRT-PCR analysis. It is filed as functional, organism-based.

In general, IC50 refers to the point on the concentration scale where inhibition reaches its midpoint. On to `C/C=C(\C)[C@H](O)[C@H](C)/C=C(C)/C=C/C/C(C)=C/Cc1nc(OC)c(OC)c(O)c1C` [PIERICIDIN A], for which the IC50 with ACHN [1] was determined as 0.4 µM; in the experiment with OS-RC-2 it was 5.2 µM; in the experiment on 786-0, 30 µM. In addition, the result in the experiment with ACHN [2], in the experiment on ACHN [3], in the experiment with ACHN [4], in the experiment with ACHN [5], in the experiment with ACHN [6] and in the experiment on ACHN [7] was Active. Also, the outcome (in the experiment on ACHN [8]; in [11]; in the experiment with Mus musculus) was Active. Also, the Activity in the experiment with ACHN [9] came to 1.1%; with ACHN [10], 7.4%.
